Screening results (PubChem)
GASC1 inh: blocks human GASC-1 (KDM4C) demethylase activity; Q9H3R0; GST-KDM4C 2-372, H3K9me3 peptide, LANCE TR-FRET; inhibition, % at 12.5 µM; hit rate 0.15% among 96,000; AID 720574;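 active = mean replicate inhibition above about 25%, with at least 55% of replicates also reaching it, limit read from the data, passing the limit was not always enough; inconclusive = only one of those two conditions met; inactive = neither condition met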
Target sequence (Q9H3R0 2-372 limits assumed): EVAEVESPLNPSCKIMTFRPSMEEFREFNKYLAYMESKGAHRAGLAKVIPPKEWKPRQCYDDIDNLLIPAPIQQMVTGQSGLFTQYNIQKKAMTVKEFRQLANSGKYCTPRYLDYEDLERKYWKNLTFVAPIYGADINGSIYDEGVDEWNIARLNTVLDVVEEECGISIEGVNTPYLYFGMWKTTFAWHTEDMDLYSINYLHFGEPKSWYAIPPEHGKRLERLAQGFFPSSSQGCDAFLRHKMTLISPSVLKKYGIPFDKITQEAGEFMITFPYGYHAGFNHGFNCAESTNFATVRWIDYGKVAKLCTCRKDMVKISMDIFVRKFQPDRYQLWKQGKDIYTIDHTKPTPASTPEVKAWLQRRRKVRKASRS
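Assay system: GST-GASC-1 enzyme fragment 2-372 | Amount: 10 nM enzyme | Medium: HEPES buffer, pH 7.5, plus ascorbate | Reagent: H3K9me3 peptide substrate, Fe(II), 2-oxoglutarate | Doses: Single-point compound screen | Incubation: 30 min demethylation and 1 h detection at room temperature | Measured by: LANCE TR-FRET, excitation 340 nm, emissions 618 and 671 nm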
IDH1 mut inh: inhibitors of human IDH1 R132H; O75874; IDH1 R132H reductase, diaphorase/resazurin fluorescence, 60 min; inhibition, % at 10 µM; hit rate 0.18% among 70,000; AID 624101; in the data active = inhibition above about 34%; inconclusive = no clear call, values can overlap the other calls; inactive = below about 11%;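 note: 0% = DMSO and 100% = no enzyme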
T cruzi growth-1: T. cruzi proliferation inhibition | T. cruzi beta-gal in NIH3T3, GalScreen luminescence, 90 h | AID 624255 | inhibition, % at 8.34 µM | hit rate 5.9% among 77,000;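 active = mean inhibition above about 93%, with at least 55% of replicates each passing it, limit read from the data, passing the limit was not always enough; inconclusive = only one of those two conditions holds; inactive = neither condition holds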
T cruzi growth-2: inhibitors of T. cruzi proliferation; inhibition, % at 8.35 µM; AID 651739; hit rate 72% among 5,600; shares compounds with T cruzi growth-1; T. cruzi beta-gal in NIH3T3, GalScreen luminescence, 90 h;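 active = mean replicate inhibition above about 95% and at least 55% of replicates individually reaching it, limit read from the data; inconclusive = only one of the two criteria is met; inactive = neither criterion is met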
T cruzi growth-3: blocks T. cruzi growth in NIH3T3 host cells; hit rate 21% among 5,600; shares compounds with T cruzi growth-1; inhibition, % at 2.09 µM; T. cruzi beta-gal in NIH3T3, GalScreen luminescence, 90 h;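 active = mean inhibition above about 95%, with at least 55% of replicates also reaching it, limit read from the data; inconclusive = meets just one of the two conditions; inactive = meets neither condition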;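 note: plate controls were neutral control median for no effect and positive control median for full effect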
NIH3T3 tox: kills mouse NIH/3T3 fibroblasts; shares compounds with T cruzi growth-1; NIH/3T3 viability, CellTiter-Glo ATP luminescence, 90 h; cytotoxicity (signal decrease), % at 8.35 µM; hit rate 14% among 5,600;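 active = mean signal decrease across replicates above about 35% based on untreated-well scatter, with enough replicates individually passing, limit read from the data; inconclusive = no rule stated though some were filed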;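 note: 0% = median of neutral control wells and 100% = median of positive control wells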
3T3 cytotox 2: NIH/3T3 (mouse) viability loss; shares compounds with T cruzi growth-1; NIH/3T3 viability, CellTiter-Glo ATP luminescence, 90 h; inhibition, % at 24.9 µM; hit rate 56% among 5,600;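 active = mean loss of cell viability signal at or above a set limit, and enough replicates individually reaching it; inconclusive = meets only the mean limit or only the replicate share; inactive = meets neither condition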;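 note: 0% = median of neutral control wells and 100% = median of positive control wells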
Starred values were filed as active, the others as inactive; ! = a repeat was not active. Many of the other results were omitted from the sample, so hits are more common in it than they were.

O=C(CN1CCOCC1)N1CCCCN2[C@H](CO)[C@H](c3ccc(C#Cc4ccccc4)cc3)[C@@H]2C1 was read as GASC1 inh 0, T cruzi growth-1 103*, T cruzi growth-2 106*, T cruzi growth-3 30, NIH3T3 tox 41* and 3T3 cytotox 2 67*.
COc1cc(NC(=O)COc2c(Cl)c(C)c(Cl)c(C)c2Cl)c(OC)cc1Cl was read as IDH1 mut inh 0.
Screening Cc1cc(C)c(NC(=O)CSc2nc3c(c(-c4ccco4)c2C#N)CCCC3)c(C)c1 returned IDH1 mut inh 0.
Cc1ccc(S(=O)(=O)Nc2ccc3c(c2)C(=O)N([C@H](C)CO)C[C@@H](C)[C@H](CN(C)S(=O)(=O)c2cccs2)OCCCC[C@H](C)O3)cc1 was read as GASC1 inh -4.
For C[C@@H]1CN([C@H](C)CO)C(=O)c2cccc(NC(=O)c3cnccn3)c2O[C@@H]1CN(C)Cc1ccc(Cl)c(Cl)c1 the results were GASC1 inh -2, IDH1 mut inh 0 and T cruzi growth-1 68.
Screening C[C@@H]1CN([C@H](C)CO)S(=O)(=O)c2ccc(Br)cc2O[C@H]1CN(C)C(=O)C1CCCCC1 returned GASC1 inh 1, T cruzi growth-1 100*!, T cruzi growth-2 34, T cruzi growth-3 0, NIH3T3 tox 10 and 3T3 cytotox 2 48*.
Screening C[C@H]1CN([C@@H](C)CO)C(=O)CCCn2cc(nn2)CO[C@@H]1CN(C)C(=O)Cc1ccccc1 returned GASC1 inh -1, IDH1 mut inh 0, T cruzi growth-1 131*!, T cruzi growth-2 17, T cruzi growth-3 34, NIH3T3 tox 10 and 3T3 cytotox 2 3.
N#Cc1ccc(-c2ccc3c(c2)[C@H]2[C@H](CCN2Cc2ccc4c(c2)OCO4)[C@H](CO)N3)cc1 was read as GASC1 inh 0, T cruzi growth-1 inconclusive, T cruzi growth-2 106*, T cruzi growth-3 69, NIH3T3 tox -6 and 3T3 cytotox 2 105*.
`CC(=O)N(C)C[C@@H]1Oc2ncc(-c3ccc(C#N)cc3)cc2C(=O)N([C@H](C)CO)C[C@H]1C` gave GASC1 inh -1, IDH1 mut inh 0 and T cruzi growth-1 -11.
For COc1ccc(C#Cc2ccc3c(c2)[C@@H]2[C@@H](CCN2C(=O)C2CCC2)[C@H](CO)N3)cc1 the results were GASC1 inh -4.
Screening COc1cccc(S(=O)(=O)Nc2ccc3c(c2)[C@H]2C[C@H](CC(=O)NCc4cccc(F)c4)O[C@H](CO)[C@H]2O3)c1 returned GASC1 inh 0, IDH1 mut inh 0 and T cruzi growth-1 58.
CCc1cccc(C)c1NC(=O)C(C)NS(=O)(=O)c1ccc(C)cc1 (centres undefined) was read as IDH1 mut inh 0.
Screening C[C@@H]1CN([C@@H](C)CO)S(=O)(=O)c2ccc(C#C[C@@H](C)O)cc2O[C@H]1CN(C)Cc1ccncc1 returned GASC1 inh 4, T cruzi growth-1 102*, T cruzi growth-2 101*, T cruzi growth-3 66, NIH3T3 tox 29 and 3T3 cytotox 2 27*.
COc1ccc(C)cc1S(=O)(=O)N(C)CC(=O)N1CCOCC1 was read as IDH1 mut inh 0.
`N#CCCN(CC1COc2ccccc2O1)C(=O)c1ccccc1` (centres undefined) gave IDH1 mut inh 1.
Cc1ccc(S(=O)(=O)N2C[C@@H](O)COC[C@H]3O[C@@H](CC(=O)N[C@@H]4CCN(Cc5ccccc5)C4)CC[C@@H]32)cc1 was read as GASC1 inh 0, T cruzi growth-1 98*, T cruzi growth-2 82, T cruzi growth-3 73, NIH3T3 tox -16 and 3T3 cytotox 2 -41.
For C[C@H]1CN([C@@H](C)CO)C(=O)c2cc(NC(=O)Nc3cccc4ccccc34)ccc2O[C@H]1CN(C)Cc1ccc(Cl)c(Cl)c1 the results were GASC1 inh -4, IDH1 mut inh 0, T cruzi growth-1 inconclusive, T cruzi growth-2 96*, T cruzi growth-3 74, NIH3T3 tox 7 and 3T3 cytotox 2 8.
For COc1cccc(NC(=O)N(C)C[C@H]2Oc3cc(C#Cc4ccncc4)ccc3S(=O)(=O)N([C@@H](C)CO)C[C@H]2C)c1 the results were GASC1 inh -2, IDH1 mut inh -4 and T cruzi growth-1 77.
CCOC(=O)c1ccccc1NC(=O)COc1ccc(C)cc1C(C)(C)C was read as IDH1 mut inh 0.
`COc1ccccc1NC(=O)CSc1nnnn1-c1c(C)cccc1C` gave IDH1 mut inh 0.
`CN1c2ccc(-c3ccc(F)cc3)cc2[C@@H]2[C@@H](CCN2C(=O)Cc2ccccn2)[C@@H]1CO` gave GASC1 inh 1 and T cruzi growth-1 56.
O=C(C[C@H]1C[C@@H]2c3cc(NC(=O)Nc4ccccc4F)ccc3O[C@@H]2[C@@H](CO)O1)NC1CCCCC1 was read as GASC1 inh 0, IDH1 mut inh 0, T cruzi growth-1 158*, T cruzi growth-2 inconclusive, T cruzi growth-3 27, NIH3T3 tox 6 and 3T3 cytotox 2 19.
COCC#Cc1ccc2c(c1)O[C@H](CN(C)Cc1ccncc1)[C@H](C)CN([C@@H](C)CO)S2(=O)=O was read as GASC1 inh 2, IDH1 mut inh 0 and T cruzi growth-1 49.
C[C@H](CO)N1C[C@H](C)[C@@H](CN(C)CC2CCCC2)Oc2cc(C3=CCCC3)ccc2S1(=O)=O was read as GASC1 inh -6, IDH1 mut inh 1, T cruzi growth-1 103*, T cruzi growth-2 103*, T cruzi growth-3 65, NIH3T3 tox 8 and 3T3 cytotox 2 107*.
`COc1ccc(CN2C(=O)C(O)(CC(=O)c3ccc(Cl)cc3)c3ccccc32)cc1OC` (centres undefined) gave IDH1 mut inh 0.
Screening COc1cc2c(cc1O)C1(Cc3ccc4c(c3C1=O)OCO4)N(C)CC2 (centres undefined) returned IDH1 mut inh -1.
`C[C@H]1CN([C@@H](C)CO)S(=O)(=O)c2ccc(C3=CCCC3)cc2O[C@H]1CN(C)C(=O)C1CCC1` gave GASC1 inh -3, IDH1 mut inh 6 and T cruzi growth-1 52.
Screening N#C[C@H]1[C@H](c2ccc(C#Cc3ccc(F)cc3)cc2)[C@H](CO)N1C(=O)C1CCCC1 returned GASC1 inh 0, T cruzi growth-1 104*, T cruzi growth-2 101*, T cruzi growth-3 71, NIH3T3 tox -8 and 3T3 cytotox 2 82*.
For O=C(NC1CCCC1)N1CC(=O)N2[C@H](C1)[C@@H](c1ccc(/C=C/c3ccccc3)cc1)[C@@H]2CO the results were GASC1 inh -2.
For CN1C(=O)c2cc(NC(=O)c3cnccn3)ccc2OC[C@@H]2O[C@@H](CC(=O)N[C@@H]3CCN(Cc4ccccc4)C3)CC[C@H]21 the results were GASC1 inh -1, T cruzi growth-1 101*, T cruzi growth-2 101*, T cruzi growth-3 48, NIH3T3 tox 0 and 3T3 cytotox 2 -8.
